# Assay results taken from ChEMBL document CHEMBL4033721, “Design, synthesis and evaluation of indole-2-carboxamides with pan anti-mycobacterial activity” (Bioorg Med Chem, 2017).
# Tested on: not listed separately
# Test: Antimycobacterial activity against Mycobacterium bolletii ATCC 14472 after 8 days by resazurin microtiter based colorimetric assay
# Type: functional
# Conditions: Mycobacteroides abscessus, ATCC 14472, 192 h
# How it was run: (§1)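 Resazurin microtiter plate MIC, read by visual scan for growth, in Mueller Hinton II broth. Strains include clinical isolates of M. abscessus complex, M. chelonae, M. avium, M. intracellulare, M. xenopi, P. aeruginosa PAO-1 and S. aureus ATCC 25923.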
row,Structure (SMILES),MIC
1,Cc1cc(C)c2cc(C(=O)NC3CCCCCCC3)[nH]c2c1,0.0039 µg/mL
2,O=C(NC12CC3CC(CC(C3)C1)C2)c1cc2ccccc2[nH]1,0.25 µg/mL

# Tested on: Mycobacterium abscessus subsp. massiliense
# Test: Inhibition of MmpL3 in Mycobacterium massiliense isolate 1513 assessed as reduction in trehalose dimycolate after 16 hrs using [1,2-14C]acetate labeled compounds by TLC analysis
# Conditions: not given
# How it was run: (§2)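 Lipids were run on TLC in CHCl3:CH3OH:H2O 20:4:0.5. Cell wall-bound MAMEs were run in n-hexane:ethyl acetate 95:5, developed three times. Phosphorimaging read-out gave TMM/TDM ratios and MAME radioactivity relative to untreated control.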
row,Structure (SMILES),inhibition
1,Cc1cc(C)c2cc(C(=O)NC3CCCCCCC3)[nH]c2c1,Dose-dependent effect
2,O=C(NC12CC3CC(CC(C3)C1)C2)c1cc2ccccc2[nH]1,Dose-dependent effect

# Tested on: Pseudomonas aeruginosa
# Test: Antibacterial activity against Pseudomonas aeruginosa PAO1 after 8 days by resazurin microtiter based colorimetric assay
# Type: functional
# Conditions: PAO1, 192 h
# How it was run: as §1
row,Structure (SMILES),MIC
1,Cc1cc(C)c2cc(C(=O)NC3CCCCCCC3)[nH]c2c1,> 160 µg/mL
2,O=C(NC12CC3CC(CC(C3)C1)C2)c1cc2ccccc2[nH]1,> 160 µg/mL

# Tested on: Mycobacterium abscessus subsp. massiliense
# Test: Inhibition of MmpL3 in Mycobacterium massiliense isolate 1513 assessed as reduction in arabinogalactan after 16 hrs using [1,2-14C]acetate labeled compounds by TLC analysis
# Conditions: not given
# How it was run: as §2
row,Structure (SMILES),inhibition
1,Cc1cc(C)c2cc(C(=O)NC3CCCCCCC3)[nH]c2c1,Dose-dependent effect
2,O=C(NC12CC3CC(CC(C3)C1)C2)c1cc2ccccc2[nH]1,Dose-dependent effect

# Tested on: Mycobacteroides chelonae
# Test: Antimycobacterial activity against Mycobacterium chelonae ATCC 35752 after 8 days by resazurin microtiter based colorimetric assay
# Type: functional
# Conditions: ATCC 35752, 192 h
# How it was run: as §1
row,Structure (SMILES),MIC
1,Cc1cc(C)c2cc(C(=O)NC3CCCCCCC3)[nH]c2c1,0.063 µg/mL
2,O=C(NC12CC3CC(CC(C3)C1)C2)c1cc2ccccc2[nH]1,0.25 µg/mL

# Tested on: Staphylococcus aureus
# Test: Antibacterial activity against Staphylococcus aureus ATCC 25923 after 8 days by resazurin microtiter based colorimetric assay
# Type: functional
# Conditions: ATCC 25923, 192 h
# How it was run: as §1
row,Structure (SMILES),MIC
1,Cc1cc(C)c2cc(C(=O)NC3CCCCCCC3)[nH]c2c1,> 160 µg/mL
2,O=C(NC12CC3CC(CC(C3)C1)C2)c1cc2ccccc2[nH]1,> 160 µg/mL

# Tested on: Mycobacteroides abscessus
# Test: Bactericidal activity against Mycobacterium abscessus after 8 days by resazurin microtiter based colorimetric assay
# Type: functional
# Conditions: not given
# How it was run: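 MBC90 found by subculturing from the MIC wells onto 7H11 agar. Value is the lowest concentration cutting CFU by 90% versus the inoculum.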
row,Structure (SMILES),MBC90
1,Cc1cc(C)c2cc(C(=O)NC3CCCCCCC3)[nH]c2c1,0.015 µg/mL

# Tested on: Mycobacterium tuberculosis
# Test: Antimycobacterial activity against Mycobacterium tuberculosis H37Rv MC2-6206 after 8 days by resazurin microtiter based colorimetric assay
# Type: functional
# Conditions: H37Rv MC2-6206, 192 h
# How it was run: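 MIC was measured by resazurin microtiter colorimetric assay with visual growth scoring. Medium was 7H9-ADC–0.05% tyloxapol with 0.2% casaminoacids, 48 µg/ml pantothenate and 50 µg/ml L-leucine.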
row,Structure (SMILES),MIC
1,Cc1cc(C)c2cc(C(=O)NC3CCCCCCC3)[nH]c2c1,0.0195 µg/mL
2,O=C(NC12CC3CC(CC(C3)C1)C2)c1cc2ccccc2[nH]1,0.2 µg/mL

# Tested on: Mycobacterium abscessus subsp. massiliense
# Test: Inhibition of MmpL3 in Mycobacterium massiliense isolate 1513 assessed as reduction in trehalose monomycolate by measuring decrease in mycolic acid transfer to cell envelope after 16 hrs using [1,2-14C]acetate labeled compounds by TLC analysis
# Conditions: not given
# How it was run: as §2
row,Structure (SMILES),inhibition
1,Cc1cc(C)c2cc(C(=O)NC3CCCCCCC3)[nH]c2c1,Dose-dependent effect
2,O=C(NC12CC3CC(CC(C3)C1)C2)c1cc2ccccc2[nH]1,Dose-dependent effect

# Tested on: not listed separately
# Test: Cytotoxicity against human THP1 cells assessed as reduction in cell viability after 3 days by CellTiter-Glo based luminescence assay
# Conditions: THP-1 cells, read-out: TD50
# How it was run: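 THP-1 cells in complete RPMI, made macrophage-like with 80 nM PMA overnight at 37°C, 5% CO2, then seeded and cultured 24 h. Cells got 10-point DMSO serial dilutions (top 50 µM, final DMSO 0.5%) for 3 days, with staurosporine as control. Viability read by CellTiter-Glo luminescence. IC50 (50% viability) came from a Levenberg–Marquardt curve fit.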
row,Structure (SMILES),CC50 at 72 h
1,Cc1cc(C)c2cc(C(=O)NC3CCCCCCC3)[nH]c2c1,> 14.9 µg/mL
2,O=C(NC12CC3CC(CC(C3)C1)C2)c1cc2ccccc2[nH]1,> 14.7 µg/mL

# Tested on: not listed separately
# Test: Selectivity index, ratio of TD50 for human THP1 cells to MIC for Mycobacterium massiliense isolate CRM0019
# Type: toxicity
# Conditions: THP-1 cells, read-out: Selectivity Index
# How it was run: (§3)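 Ratio of THP-1 cytotoxicity to resazurin-assay MIC. Cytotoxicity: THP-1 cells were differentiated with 80 nM PMA overnight, plated for 24 h, then given 10-point DMSO dilutions (top 50 μM, 0.5% final DMSO) for 3 days at 37°C, 5% CO₂. ATP luminescence was read, with a staurosporine control. IC₅₀ = concentration giving 50% viability, from a Levenberg–Marquardt curve fit.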
row,Structure (SMILES),selectivity ratio
1,Cc1cc(C)c2cc(C(=O)NC3CCCCCCC3)[nH]c2c1,> 1910
2,O=C(NC12CC3CC(CC(C3)C1)C2)c1cc2ccccc2[nH]1,> 58

# Tested on: Mycobacterium xenopi
# Test: Antimycobacterial activity against wild type Mycobacterium xenopi isolate 4042 after 8 days by resazurin microtiter based colorimetric assay
# Type: functional
# Conditions: isolate 4042, 192 h
# How it was run: as §1
row,Structure (SMILES),MIC
1,Cc1cc(C)c2cc(C(=O)NC3CCCCCCC3)[nH]c2c1,0.25 µg/mL
2,O=C(NC12CC3CC(CC(C3)C1)C2)c1cc2ccccc2[nH]1,0.5 to 1 µg/mL

# Tested on: Mycobacterium avium
# Test: Antimycobacterial activity against Mycobacterium avium isolate 104 after 8 days by resazurin microtiter based colorimetric assay
# Type: functional
# Conditions: isolate 104, 192 h
# How it was run: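 M. avium 104 MICs were read by resazurin microtiter colorimetric assay in 96-well plates, with growth scored visually, in Mueller Hinton II medium.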
row,Structure (SMILES),MIC
1,O=C(NC12CC3CC(CC(C3)C1)C2)c1cc2ccccc2[nH]1,8 µg/mL

# Tested on: Mycolicibacterium smegmatis
# Test: Antimycobacterial activity against Mycobacterium smegmatis isolate MC2 155 after 8 days by resazurin microtiter based colorimetric assay
# Type: functional
# Conditions: str. MC2 155, 192 h
row,Structure (SMILES),MIC
1,Cc1cc(C)c2cc(C(=O)NC3CCCCCCC3)[nH]c2c1,0.313 to 0.625 µg/mL
2,O=C(NC12CC3CC(CC(C3)C1)C2)c1cc2ccccc2[nH]1,1.56 µg/mL

# Tested on: Mycobacteroides abscessus
# Test: Antimycobacterial activity against Mycobacterium abscessus isolate DCI 21 after 8 days by resazurin microtiter based colorimetric assay
# Type: functional
# Conditions: isolate DCI 21, 192 h
# How it was run: as §1
row,Structure (SMILES),MIC
1,Cc1cc(C)c2cc(C(=O)NC3CCCCCCC3)[nH]c2c1,0.0078 µg/mL
2,O=C(NC12CC3CC(CC(C3)C1)C2)c1cc2ccccc2[nH]1,0.25 µg/mL

# Tested on: not listed separately
# Test: Antimycobacterial activity against Mycobacterium massiliense isolate CRM0019 after 8 days by resazurin microtiter based colorimetric assay
# Type: functional, Mycobacterium abscessus subsp. massiliense
# Conditions: Mycobacteroides abscessus, isolate CRM0019, 192 h
# How it was run: as §1
row,Structure (SMILES),MIC
1,Cc1cc(C)c2cc(C(=O)NC3CCCCCCC3)[nH]c2c1,0.0078 µg/mL
2,O=C(NC12CC3CC(CC(C3)C1)C2)c1cc2ccccc2[nH]1,0.25 µg/mL

# Tested on: not listed separately
# Test: Selectivity index, ratio of TD50 for human THP1 cells to MIC for Mycobacterium tuberculosis H37Rv MC2-6206
# Type: toxicity
# Conditions: THP-1 cells, read-out: Selectivity Index
# How it was run: as §3
row,Structure (SMILES),selectivity ratio
1,Cc1cc(C)c2cc(C(=O)NC3CCCCCCC3)[nH]c2c1,> 764
2,O=C(NC12CC3CC(CC(C3)C1)C2)c1cc2ccccc2[nH]1,> 73

# Tested on: not listed separately
# Test: Antimycobacterial activity against Mycobacterium massiliense isolate CIP108297 after 8 days by resazurin microtiter based colorimetric assay
# Type: functional, Mycobacterium abscessus subsp. massiliense
# Conditions: Mycobacteroides abscessus, isolate CIP108297, 192 h
# How it was run: as §1
row,Structure (SMILES),MIC
1,Cc1cc(C)c2cc(C(=O)NC3CCCCCCC3)[nH]c2c1,0.031 µg/mL
2,O=C(NC12CC3CC(CC(C3)C1)C2)c1cc2ccccc2[nH]1,0.5 µg/mL

# Tested on: not listed separately
# Test: Selectivity index, ratio of TD50 for human THP1 cells to MIC for Mycobacterium bolletii ATCC 14472
# Type: toxicity
# Conditions: THP-1 cells, read-out: Selectivity Index
# How it was run: as §3
row,Structure (SMILES),selectivity ratio
1,Cc1cc(C)c2cc(C(=O)NC3CCCCCCC3)[nH]c2c1,> 3820
2,O=C(NC12CC3CC(CC(C3)C1)C2)c1cc2ccccc2[nH]1,> 58

# Tested on: Mycobacterium avium-intracellulare
# Test: Antimycobacterial activity against Mycobacterium avium-intracellulare isolate 1956 after 8 days by resazurin microtiter based colorimetric assay
# Type: functional
# Conditions: isolate 1956, 192 h
# How it was run: as §1
row,Structure (SMILES),MIC
1,Cc1cc(C)c2cc(C(=O)NC3CCCCCCC3)[nH]c2c1,1 µg/mL
2,O=C(NC12CC3CC(CC(C3)C1)C2)c1cc2ccccc2[nH]1,8 µg/mL

# Tested on: not listed separately
# Test: Selectivity index, ratio of TD50 for human THP1 cells to MIC for Mycobacterium chelonae ATCC 35752
# Type: toxicity
# Conditions: THP-1 cells, read-out: Selectivity Index
# How it was run: as §3
row,Structure (SMILES),selectivity ratio
1,Cc1cc(C)c2cc(C(=O)NC3CCCCCCC3)[nH]c2c1,> 236
2,O=C(NC12CC3CC(CC(C3)C1)C2)c1cc2ccccc2[nH]1,> 58

# Tested on: not listed separately
# Test: Selectivity index, ratio of TD50 for human THP1 cells to MIC for Mycobacterium abscessus isolate DCI 21
# Type: toxicity
# Conditions: THP-1 cells, read-out: Selectivity Index
# How it was run: as §3
row,Structure (SMILES),selectivity ratio
1,Cc1cc(C)c2cc(C(=O)NC3CCCCCCC3)[nH]c2c1,> 1910
2,O=C(NC12CC3CC(CC(C3)C1)C2)c1cc2ccccc2[nH]1,> 58

# Tested on: Mycobacteroides abscessus
# Test: Antimycobacterial activity against Mycobacterium abscessus ATCC 19977 after 8 days by resazurin microtiter based colorimetric assay
# Type: functional
# Conditions: ATCC 19977, 192 h
# How it was run: as §1
row,Structure (SMILES),MIC
1,Cc1cc(C)c2cc(C(=O)NC3CCCCCCC3)[nH]c2c1,0.063 µg/mL
2,O=C(NC12CC3CC(CC(C3)C1)C2)c1cc2ccccc2[nH]1,0.25 µg/mL
